Here are results for 72 molecules from ChEMBL document CHEMBL4513216, “Probing the Open Global Health Chemical Diversity Library for Multistage-Active Starting Points for Next-Generation Antimalarials” (ACS Infect Dis, 2020).

Structures are written as SMILES.

A short description of the series: Toxicity liver stage against HepG2, at 10uM. The following applies: human, HepG2-A16-CD81EGFP cells; read-out: INHIBITION
In kind it is cell-based. Set-up: test concentration 10 uM, cell line HepG2-A16-CD81EGFP. In short, it runs like this:
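Uninfected HepG2-A16-CD81EGFP cells, 3 × 10^3 per well, 1536-well, plated on prespotted compound at 10 μM final, parasite-free screening media added to match infected plates; puromycin 10 μM positive, DMSO 0.5% negative; run in parallel with 48 h PbLuc assay at 37 °C, 5% CO2; viability by CellTiter-Glo luminescence, normalized to controls.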
`CCC(=O)NCC(Cc1cccc(F)c1)n1cccc1` (configuration not stated): the cytotoxicity at 10 µM was -0.765%.

With `CCCS(=O)(=O)N1CCC2(CCCC(=O)N2C)CC1`, the cytotoxicity at 10 µM was found to be 3.29%.

For the molecule `CN(Cc1ccco1)C1CCC12CCN(C(=O)c1ccncc1)CC2` (configuration not stated), the cytotoxicity at 10 µM was 2.82%.

`CC(=O)N1CCC2(CCN(S(=O)(=O)c3ccccc3)CC2)C1`: the cytotoxicity at 10 µM was -2.83%.

As to `Cc1nc(COCC2CNCc3nccn3C2)cs1` (configuration not stated), the cytotoxicity at 10 µM amounted to 1.79%.

On to `CN1CC[C@]2(CN(C(=O)[C@H]3CCCO3)C[C@H]2c2ccccc2)C1=O`, for which the cytotoxicity at 10 µM turned out to be 8.49%.

As for `CN1C[C@@H]2COC[C@]2(C(=O)NCc2cccs2)C1`, the cytotoxicity at 10 µM was determined as 9.22%.

As for `c1cncc(COCC2CN(Cc3ccsc3)Cc3ccnn3C2)c1` (configuration not stated), the cytotoxicity at 10 µM was -140%.

Turning to `Cc1nn(C)c(=O)c2nn(-c3ccc(F)cc3)c(C)c12`, the cytotoxicity at 10 µM was -0.839%.

Consider `Cc1cc(C)nc(N2CCC(c3cccc(CCC(=O)O)n3)CC2)n1`, for which the cytotoxicity at 10 µM is 0.343%.

As to `Cc1cccc2nc(C(=O)N3CCCC[C@]4(C)NC(=O)CCC[C@H]34)cn12`, the cytotoxicity at 10 µM was -1.85%.

On to `O=C(NCCO)C1CN(c2cncnc2)CCO1` (configuration not stated), for which the cytotoxicity at 10 µM is -29.9%.

As to `COc1cccc(CC(=O)N2CCCC2c2nc(C)c(F)c(O)n2)c1` (configuration not stated), the cytotoxicity at 10 µM was -21.6%.

`O=C(c1ccccn1)N1CCCC(c2ncncc2-c2ccncc2)C1` (configuration not stated): the cytotoxicity at 10 µM was -0.0141%.

In the case of `Cn1ccc2ccnc(CC3CN(C(=O)c4cscn4)C3)c21`, the cytotoxicity at 10 µM is -28.6%.

For `Cc1ccnc(C2CCCN2C(=O)c2cnccn2)n1` (configuration not stated), the cytotoxicity at 10 µM is -14.1%.

As to `O=C(c1cc[nH]n1)N1CCc2c(nc(N3CCCCC3)[nH]c2=O)C1`, the cytotoxicity at 10 µM is 15.5%.

For the molecule `CN1CCCC(c2cccc(CCC(=O)NCc3ccccn3)n2)C1` (configuration not stated), the cytotoxicity at 10 µM was -14%.

`CC(C)N1CCC(Cc2cc(-c3cc(F)ccc3C(=O)O)ncn2)C1` (configuration not stated): the cytotoxicity at 10 µM was determined as 7.49%.

As to `CNc1cc(CNC(=O)c2ccncc2)nc(-c2ccncc2)n1`, the cytotoxicity at 10 µM was -7.16%.

Take `CCC(CO)NC(=O)Nc1cc(F)ccc1SCC(F)F` (configuration not stated): the cytotoxicity at 10 µM was 12.6%.

For `CCn1nnnc1-c1cccc(NC(=O)CCOC(C)C)c1`, the cytotoxicity at 10 µM is -9.8%.

As to `O=C(Cn1cnnn1)NC(c1ccccc1)c1ccc2c(c1)CCCO2` (configuration not stated), the cytotoxicity at 10 µM is -1.47%.

As for `Cc1ccc(C2CSCCN2C(=O)c2ccccn2)cc1` (configuration not stated), the cytotoxicity at 10 µM is 2.04%.

Regarding `CC1(C)COCCN1C(=O)CCc1nc(-c2ccncc2)no1`, the cytotoxicity at 10 µM was -6.61%.

Consider `COC(=O)C1(NCc2nc(C)c(C)o2)CCC(C)CC1` (configuration not stated), for which the cytotoxicity at 10 µM is -5.54%.

`Cc1cc(C(=O)NC2CCN(c3nnc(C)c(C)c3C#N)CC2)no1`: the cytotoxicity at 10 µM is -2.12%.

As to `CCOc1cccc2c1OCC(C(=O)NC(C)Cn1cccn1)=C2` (configuration not stated), the cytotoxicity at 10 µM is -1.18%.

Regarding `CCn1cnnc1CNC(=O)N1CCOC(c2ccc(F)cc2)C1` (configuration not stated), the cytotoxicity at 10 µM is 5.53%.

Take `O=C(NCc1ccc(N2CC=CC2)cc1)Nc1nnc(C2CC2)s1`: the cytotoxicity at 10 µM is 7.25%.

`COC(=O)NCC(=O)NCC(C)(C)c1cccc(C(F)(F)F)c1`: the cytotoxicity at 10 µM was -3.36%.

With `O=C(c1cccnc1O)N(Cc1cccs1)CC1CCCO1` (configuration not stated), the cytotoxicity at 10 µM was -11.5%.

For the molecule `Cc1ccc(OCC(=O)NCC(F)(F)F)nc1`, the cytotoxicity at 10 µM was found to be 0.84%.

Take `CS(=O)(=O)NCC1CCCN(C(=O)Nc2ccccc2F)C1` (configuration not stated): the cytotoxicity at 10 µM is -145%.

With `CCCN(CC(F)F)C(=O)CCc1c(C)nc2cc(O)nn2c1C`, the cytotoxicity at 10 µM is -147%.

`CCc1nccn1C1CCCN(C(=O)c2cc(C3CC3)on2)C1` (configuration not stated): the cytotoxicity at 10 µM is -6.96%.

Regarding `O=C(CNC(=O)Nc1c(F)cc(F)cc1-c1ccccc1)NC1CC1`, the cytotoxicity at 10 µM was -13.5%.

`CCN(C(=O)NCc1ncc(C)c(OC)c1C)C(C)c1cccnc1` (configuration not stated): the cytotoxicity at 10 µM stood at 1.84%.

`Cc1cc(S(=O)(=O)Nc2onc(C)c2C)c(C)s1`: the cytotoxicity at 10 µM is -4.96%.

Consider `COc1ccc(C(NCc2cccc(O)c2)C2CC2)cc1` (configuration not stated), for which the cytotoxicity at 10 µM worked out at 4.99%.

In the case of `Cc1ccc(CCC(=O)N(C)CCN2CCOCC2)c(C)c1`, the cytotoxicity at 10 µM is -4.51%.

In the case of `Cc1ccc(CC2CCCN2CC(=O)NCc2cccnc2)cc1` (configuration not stated), the cytotoxicity at 10 µM was -3.83%.

Regarding `CNc1ncc(-c2ccc(NC(=O)[C@@H]3CCCCN3)cc2)cn1`, the cytotoxicity at 10 µM is -7.66%.

As for `CN1CCN(CC2CC2)C(=O)c2cnc(N3CCC(CO)CC3)nc21`, the cytotoxicity at 10 µM was -3.14%.

On to `Cc1nc(O)cc(CCNC(=O)CN2CCCCCC2)n1`, for which the cytotoxicity at 10 µM was 0.458%.

Turning to `Cc1cnc(C)c(N2CCC(C(=O)O)(n3ccc(C(C)(C)C)n3)CC2)n1`, the cytotoxicity at 10 µM came to 20.4%.

As for `CC(=O)NC1CCN(c2nc(C)nc3c2c(C)nn3C)C1` (configuration not stated), the cytotoxicity at 10 µM was 8.32%.

With `Cc1ccccc1C1CCN(CCn2cc(-c3nccs3)nn2)C1` (configuration not stated), the cytotoxicity at 10 µM is -1.29%.

For `CN(Cc1nc(C2CC2)no1)C(=O)CN1CC(c2ccccc2)CC1=O` (configuration not stated), the cytotoxicity at 10 µM worked out at 2.11%.

`CSc1ccccc1-n1ccnc1-c1cn(C2CCNCC2)nn1`: the cytotoxicity at 10 µM was -0.67%.

With `COCc1ncn(Cc2nc(-c3ccc(OC)c(OC)c3)oc2C)n1`, the cytotoxicity at 10 µM was -4.77%.

For `COc1ccc2c(c1)CC(C(=O)N(C)Cc1noc3c1CCCC3)CO2` (configuration not stated), the cytotoxicity at 10 µM is -0.551%.

Regarding `CSc1nccc(NCC2CNCCO2)n1` (configuration not stated), the cytotoxicity at 10 µM was 2.56%.

In the case of `CC(=O)N1CCCN(c2nccc(-c3cn(C)nc3C)n2)CC1`, the cytotoxicity at 10 µM came to 22.3%.

`Cc1nc(C)n(CC2CCCCN2CCc2ccncc2)n1` (configuration not stated): the cytotoxicity at 10 µM was -6.3%.

`CCn1cnnc1C1CCN(C(=O)c2ccccc2OC)CC1`: the cytotoxicity at 10 µM is -8.62%.

Turning to `O=C1CC2(CCCNC2)C(=O)N1Cc1ccc(Cl)cc1` (configuration not stated), the cytotoxicity at 10 µM was -1.57%.

For the molecule `CC(C)C(=O)N1CC[C@H]2N(C)CC[C@@]2(C(=O)N2CCCC2)CC1`, the cytotoxicity at 10 µM was 5.5%.

On to `CC(=O)N1CC[C@H]2OCC[C@@]2(C(=O)NCCc2ccccn2)C1`, for which the cytotoxicity at 10 µM is 6%.

On to `C[C@H]1CN(CC2CCOCC2)C[C@@]12CCN(Cc1cccnc1)C2=O`, for which the cytotoxicity at 10 µM worked out at 1.73%.

For the molecule `c1cnc2c(c1)CN(C1CCOC1)CCN2CC1CC1` (configuration not stated), the cytotoxicity at 10 µM was determined as 4.92%.

Consider `c1ccc(CN2CCc3c(COCc4ccncc4)cncc3C2)nc1`, for which the cytotoxicity at 10 µM was 6.53%.

Turning to `CN(C)C[C@]12COC[C@H]1CN(Cc1ccc3ccccc3n1)C2`, the cytotoxicity at 10 µM was found to be 6.77%.

With `O=C1[C@@H]2CN(C3CCOCC3)C[C@H]2CCN1CC1CC1`, the cytotoxicity at 10 µM is 4.17%.

With `O=C(c1cscn1)N1C[C@H]2CCCC(OCc3cccnc3)[C@H]2C1` (some centres not stated), the cytotoxicity at 10 µM was -6.61%.

`O=C(Nc1ccccc1)C1CN(CC2CC2)CC12CCOCC2` (configuration not stated): the cytotoxicity at 10 µM was -6.36%.

As for `O=C1[C@H]2CN(Cc3ccc(F)cc3)C[C@H]2CN1CCN1CCCC1`, the cytotoxicity at 10 µM was -13.2%.

In the case of `Cn1nc(Cn2ccnc2)c2c1CN(c1ncccn1)C2`, the cytotoxicity at 10 µM amounted to 5.3%.

For the molecule `Cc1ccc2c(n1)N(C)CCN(Cc1ccco1)C2`, the cytotoxicity at 10 µM is -4.97%.

For the molecule `CCn1cc(CN2C[C@@H]3CC[C@H]2CN(C(=O)C2CCC2)C3)cn1`, the cytotoxicity at 10 µM was 3.5%.

Turning to `CC(C)(C)CC(=O)N1C[C@@H]2C[C@@H]1CN2`, the cytotoxicity at 10 µM was 6.59%.

`Nc1ncnc2[nH]c(N3CCCCC3)nc12`: the cytotoxicity at 10 µM was -1.43%.
